# Test results: publication PMC10915797 (Molecular Pharmaceutics, 2024)
# Experiments:
# [1] = biological target: recombinant human PD-L1 protein (Homo sapiens, UniProt Q9NZQ7); assay: SPR binding affinity; conditions: read-out: Kd (dissociation rate constant)
# Outline: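 SPR on a CM5 chip at 25 °C. Recombinant human PD-L1 immobilised; surface blocked at pH 8.5. Peptide in HEPES-buffered saline (pH 7.2–7.4, 0.005% P20) at seven concentrations, 1.5625–100 nM, injected at 10 μL/min: 120 s association, 360 s dissociation. Regenerated with glycine pH 2.0 for 15 s. Blank-subtracted sensorgrams fitted to give the dissociation rate constant.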
# [2] = biological target: recombinant murine PD-L1 protein (Mus musculus, UniProt Q9EP73); assay: SPR binding affinity; conditions: read-out: Kd (dissociation rate constant)
# U87MG cells = assay: Blocking of tracer cell binding by PD-L1 antibodies; type: cell-based, human; conditions: U87MG cells pre-incubated with 50 nM antibody, 4 °C, 30 min, then tracer 30 min
# Outline: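 U87MG cells (1 × 10^6 per sample, n = 3) pre-incubated with PBS or 50 nM PD-L1 monoclonal antibody, 4 °C, 30 min, then given 0.1 μCi Al[18F]F-NOTA-PCP1 at 4 °C for 30 min. Washed three times with PBS–0.1% Tween-20. Bound radioactivity gamma-counted and expressed as %ID. Compared with PBS-treated cells by unpaired two-tailed t test.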
# U87MG tumors = assay: Micro-PET/CT target engagement of PD-L1 antibodies; type: in vivo, BALB/c nude mice; conditions: U87MG model
# Outline: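 Female BALB/c nude mice (6–8 weeks, 18.0–23.0 g) carried subcutaneous right-flank U87MG xenografts (6 × 10^6 cells) grown to 100–300 mm3. Atezolizumab given at 0.05–20 mg/kg (n = 3). Imaged 24 or 120 h later: 6.0 ± 0.91 MBq tracer via tail vein, micro-PET/CT at 2 h post-injection under 1.5–2% isoflurane. 3D-OSEM/OP-MAP reconstruction with attenuation correction; manual tumour ROIs; uptake as %ID/cc.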
# Chain of recombinant murine PD-L1 protein (Q9EP73 19-290): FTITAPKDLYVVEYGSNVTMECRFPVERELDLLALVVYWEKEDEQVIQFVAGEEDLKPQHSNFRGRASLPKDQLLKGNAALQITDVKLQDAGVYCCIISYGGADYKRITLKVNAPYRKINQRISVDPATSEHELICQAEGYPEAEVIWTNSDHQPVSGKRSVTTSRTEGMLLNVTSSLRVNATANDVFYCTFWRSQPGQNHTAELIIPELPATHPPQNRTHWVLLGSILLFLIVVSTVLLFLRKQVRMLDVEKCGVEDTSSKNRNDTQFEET
# Chain of recombinant human PD-L1 protein (Q9NZQ7 19-290): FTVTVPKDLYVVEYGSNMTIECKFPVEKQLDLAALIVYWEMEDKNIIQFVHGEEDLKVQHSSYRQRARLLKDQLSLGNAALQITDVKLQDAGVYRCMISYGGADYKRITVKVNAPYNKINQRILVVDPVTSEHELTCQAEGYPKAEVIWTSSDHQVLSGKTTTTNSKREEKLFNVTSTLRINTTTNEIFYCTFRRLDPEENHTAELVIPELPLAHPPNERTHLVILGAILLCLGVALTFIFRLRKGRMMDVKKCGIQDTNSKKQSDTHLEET
compound,measurement,setting,value
CCCC[C@H]1C(=O)N(C)[C@@H](CCCC)C(=O)N[C@@H](CCCNC(=O)CCOCCOCCOCCNC(=O)CN2CCN(CC(=O)O)CCN(CC(=O)O)CC2)C(=O)N[C@H](C(=O)NCC(N)=O)CSCC(=O)N[C@@H](Cc2ccc(O)cc2)C(=O)N(C)[C@@H](C)C(=O)N[C@@H](CC(N)=O)C(=O)N2CCC[C@H]2C(=O)N[C@@H](Cc2c[nH]cn2)C(=O)N[C@@H](CC(C)C)C(=O)N2C[C@H](O)C[C@H]2C(=O)N[C@@H](Cc2c[nH]c3ccccc23)C(=O)N[C@@H](CO)C(=O)N[C@@H](Cc2cn(C)c3ccccc23)C(=O)N1C [NOTA-PCP1],koff,[1],0.000593 s⁻¹
same,koff,[2],0.52 s⁻¹
DurMab: anti-PD-L1 monoclonal antibody,Al[^18F]F-NOTA-PCP1 cell uptake after antibody treatment,U87MG cells,1.34 ± 0.09 %ID
AtzMab: anti-PD-L1 monoclonal antibody,Al[^18F]F-NOTA-PCP1 cell uptake after antibody treatment,U87MG cells,1.26 ± 0.05 %ID
same,tumor Al[^18F]F-NOTA-PCP1 uptake on PET/CT after antibody,"U87MG tumors; AtzMab 0.05 mg/kg, at 120h, n = 3 (Figure 6B)",11.64 ± 1.13 %ID/cc
same,tumor Al[^18F]F-NOTA-PCP1 uptake on PET/CT after antibody,"U87MG tumors; AtzMab 0.5 mg/kg, at 120h, n = 3 (Figure 6B)",6.17 ± 0.35 %ID/cc
same,tumor Al[^18F]F-NOTA-PCP1 uptake on PET/CT after antibody,"U87MG tumors; AtzMab 5 mg/kg, 24 h, n = 3 (Figure 7B)",2.16 ± 0.20 %ID/cc
same,tumor Al[^18F]F-NOTA-PCP1 uptake on PET/CT after antibody,"U87MG tumors; AtzMab 5 mg/kg, 120 h, n = 3 (Figure 7B)",6.91 ± 0.18 %ID/cc
same,tumor Al[^18F]F-NOTA-PCP1 uptake on PET/CT after antibody,"U87MG tumors; AtzMab 20 mg/kg, 24 h, n = 3 (Figure 7B)",2.19 ± 0.13 %ID/cc
same,tumor Al[^18F]F-NOTA-PCP1 uptake on PET/CT after antibody,"U87MG tumors; AtzMab 20 mg/kg, 120 h, n = 3 (Figure 7B)",2.29 ± 0.04 %ID/cc
same,tumor Al[^18F]F-NOTA-PCP1 uptake on PET/CT after antibody,"U87MG tumors; AtzMab 20 mg/kg, at 120h, n = 3 (Figure 6B)",2.02 ± 0.14 %ID/cc
AveMab: anti-PD-L1 monoclonal antibody,Al[^18F]F-NOTA-PCP1 cell uptake after antibody treatment,U87MG cells,1.40 ± 0.05 %ID
